Results reported in paper PMC2765518 (Journal of medicinal chemistry, 2009).

Assays:
[1] = cited from earlier work
c-Myc-Max(S) heterodimer = c-Myc-Max(S) heterodimer (Homo sapiens, UniProt P01106); assay: Circular dichroism assay of c-Myc-Max dimer disruption; assay type: biochemical
Summary of the method: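 Circular dichroism of an equimolar c-Myc/Max(S) mixture, each at 1.5 µM, with helical content from ellipticity at 222 nm. Dimer disruption lowers helicity. Test compound was titrated and the data fitted to a competition constant (Kcomp). Kcomp multiplied by the independently determined c-Myc-Max dissociation constant gives the affinity for the c-Myc monomer, assuming monomer-only binding. Run in triplicate.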

c-Myc (353–437) monomer = c-Myc (353–437) monomer (Homo sapiens, UniProt P01106); assay: Fluorescence polarization competition against 1 for c-Myc binding
Summary of the method: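 Fluorescence polarization of an intrinsically fluorescent parent Myc-Max disruptor used as probe; polarization rises when the probe binds the c-Myc (353–437) monomer. Test compound was titrated to displace the probe, and the data fitted to a competition constant (Kcomp). Affinity is Kcomp multiplied by the probe–c-Myc(353–437) dissociation constant. Run in triplicate.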

HL60 cells = assay: HL60 cell growth inhibition; assay type: cell-based; conditions: for Inhibition in HL60 cells: higher levels of c-Myc
Summary of the method: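 Test compound added to HL60 cells across a dose range, and growth followed over several days. IC50 taken from the dose-response profile on day 5 after compound addition. For the selectivity comparison, TGR1 normal rat fibroblasts and TGR1 knockout cells over-expressing HMGA1b (KO+HMG) were tested alongside.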

[2] = system: TGR1 knockout cells with over-expressed HMGA1b (KO+HMG); assay: Growth inhibition of TGR1 knockout cells with over-expressed HMGA1b; assay type: cell-based, rat; conditions: cells lacking c-Myc; compared with HL60 and TGR1

Chain of c-Myc (353–437) monomer (P01106 368-452): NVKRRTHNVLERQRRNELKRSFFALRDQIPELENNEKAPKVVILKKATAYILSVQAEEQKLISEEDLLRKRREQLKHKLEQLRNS
Chain of c-Myc-Max(S) heterodimer (P01106 368-452, one chain of several): as the sequence (P01106 368-452) above

Kd (c-Myc-Max(S) heterodimer) [µM] | Kd (c-Myc (353–437) monomer) [µM] | IC50 (HL60 cells; Homo sapiens, HL-60, 120 h, read-out: IC50 on HL60 cell growth) [µM] | SMILES | Metabolism and clearance [1] | Inhibition in HL60 cells (HL60 cells) | Selectivity for HL60 cells (HL60 cells; HL60 versus TGR1 and KO+HMG cells) | Effect on growth of KO+HMG cells [2]
19 | 18 |  | CC(C)c1ccc(OCC(=O)Nc2nc3ccccc3s2)cc1 [compound 4] |  |  |  | 
45 | 70 |  | CCc1ccc(OCC(=O)Nc2ccc(C)cc2Br)cc1 [compound 5] |  | very good inhibition | more selective for HL60s than 6 | least effect
 |  | 16.7 | Cc1ccc(C)c(OCN2Cc3ccccc3C2C=O)c1 (stereo not drawn) [compound 6] |  | very good inhibition |  | least effect

Second part, the compound before the results:

SMILES | Kd (c-Myc-Max(S) heterodimer) [µM] | Kd (c-Myc (353–437) monomer) [µM] | IC50 (HL60 cells; Homo sapiens, HL-60, 120 h, read-out: IC50 on HL60 cell growth) [µM] | Metabolism and clearance [1] | Inhibition in HL60 cells (HL60 cells) | Selectivity for HL60 cells (HL60 cells; HL60 versus TGR1 and KO+HMG cells) | Effect on growth of KO+HMG cells [2]
CCc1ccc(/C=C2\SC(=S)NC2=O)cc1 [compound 1, [Z,E]-5-[4-ethylbenzylidine]-2-thioxothiazolidin-4-one] |  |  |  | extensive metabolism and rapid clearance |  |  | 
O=C(CCN1C(=O)c2ccccc2C1=O)N1CCCCC1 [compound 2] | 10 | 2.5 |  |  |  |  | 
CCc1ccc(N2CC(C(=O)OC)CC2=O)cc1 (stereo not drawn) [compound 3] | 25 | 40 |  |  |  |  | 
